Experimental findings from ChEMBL document CHEMBL1687714, “Genetic analysis of fenhexamid-resistant field isolates of the phytopathogenic fungus Botrytis cinerea” (Antimicrob Agents Chemother, 2008) are described below.

Format in all cases: functional, organism-based
Assay [1] concerns Botrytis cinerea. Description: Antifungal activity against highly fenhexamid-resistant Botrytis cinerea 179 assessed as inhibition of mycelium growth measured over 5 days. As to conditions: Botrytis cinerea, 179, 120 h.
Assay [2] deals with Botrytis cinerea. Description: Antifungal activity against moderately to slightly fenhexamid-resistant Botrytis cinerea 05-1.27 assessed as inhibition of mycelium growth measured over 5 days. To be noted: 05-1.27, 120 h.
Assay [3] has as its system Botrytis cinerea. As to the kind of experiment: Antifungal activity against highly fenhexamid-resistant Botrytis cinerea 312 assessed as inhibition of germ tube elongation after 24 hrs. As to conditions: Botrytis cinerea, 312, 24 h.
Assay [4] deals with Botrytis cinerea. Description: Antifungal activity against fenhexamid-senistive Botrytis cinerea B05.10 assessed as inhibition of mycelium growth measured over 5 days. As to conditions: B05.10, 120 h.
The test system of assay [5] is Botrytis cinerea. Description: Antifungal activity against highly fenhexamid-resistant Botrytis cinerea MK3-9 assessed as inhibition of germ tube elongation after 24 hrs. To be noted: MK3-9, 24 h.
Assay [6] concerns Botrytis cinerea. As to the kind of experiment: Antifungal activity against fenhexamid-senistive Botrytis cinerea SAS405 assessed as inhibition of mycelium growth measured over 5 days. To be noted: SAS405, 120 h.
The test system of assay [7] is Botrytis cinerea. Description: Antifungal activity against HydR3 deficient Botrytis cinerea 453 harboring TELerg N369D mutant at 5 ug/ml relative to wild-type. A digest of the protocol: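 In the dominance test, the recipient strains 453b and 286 were transformed with different erg27 alleles. Spores of the transformants were grown on YSS medium containing fenhexamid at different concentrations and 50 µg ml–1 hygromycin B. Parental strains were grown without hygromycin. Growth was scored after 7 days at 21°C.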

In assay [8] the test system is Botrytis cinerea. As to the kind of experiment: Antifungal activity against highly fenhexamid-resistant Botrytis cinerea 264 assessed as inhibition of mycelium growth measured over 5 days. As to conditions: Botrytis cinerea, 264, 120 h.
Assay [9] has as its system Botrytis cinerea. As to the kind of experiment: Antifungal activity against highly fenhexamid-resistant Botrytis cinerea 379a assessed as inhibition of germ tube elongation after 24 hrs.

≈ marks a conversion by molar mass, not a printed value. Calls of active or inactive are those of the source. The rule behind the calls is not given here. Bounds are passed on as bounds.

In general, EC50 refers to the concentration that produces a half-maximal response. Take `CC1(C(=O)Nc2ccc(O)c(Cl)c2Cl)CCCCC1` [FENHEXAMID]: the EC50 in the assay on Botrytis cinerea [1] is greater than 10 µg/mL; in the assay on Botrytis cinerea [2] it was 0.2 µg/mL (≈ 0.662 µM); in the assay with Botrytis cinerea [3], greater than 10 µg/mL; with Botrytis cinerea [4], less than 0.03 µg/mL; in the assay on Botrytis cinerea [5], greater than 5 µg/mL; in the assay on Botrytis cinerea [6], less than 0.1 µg/mL. Further, the concentration for a half-maximal effect (EC50) in the assay with Botrytis cinerea [8] and with Botrytis cinerea [9] was greater than 10 µg/mL in each case. Also, the outcome in the assay on Botrytis cinerea [7] was inactive.
